13 compounds from ChEMBL document CHEMBL4118106 (J Med Chem, 2018) can be followed below.

Each structure is given as a SMILES string. Where a SMILES comes first, the peptide text is derived from it. Bridges are numbered along the chain shown (N, C = ends). [ ]: non-standard residue; d: D form. R5 = C=CCCC[C@@](C)(N)C(=O)O; S5 = C=CCCC[C@](C)(N)C(=O)O; Nle = CCCC[C@H](N)C(=O)O A value given as a limit tells only on which side of the number the result lay.

Assay [1] can be described thus: Inhibition of EGFP-fused MERS-CoV spike protein mediated cell-cell fusion between viral protein expressing human 293T cells and human HuH7 target cells after 4 hrs by inverted fluorescence microscopic analysis. On the set-up: species or system Middle East respiratory syndrome-related coronavirus. In a few lines: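 Huh-7 target cells expressing DPP4 were seeded at 5 × 10^4/well and kept at 37 °C for 5 h. Inhibitors were added, then 293T effector cells co-expressing S protein and EGFP (1 × 10^4/well); 293T/EGFP-only cells served as negative control. After 4 h coculture at 37 °C, fused and unfused cells were counted by fluorescence microscopy.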

The nature of assay [2]: Binding affinity to NHR peptide HR1P in pH 7.2 phosphate buffer assessed as thermal unfolding transition at 50 uM after 30 mins by CD spectroscopic method. In a few lines:
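Equimolar HR1P/peptide mixtures, 50 µM final in 50 mM PBS pH 7.2, were preincubated at 25 °C for 30 min. Thermal denaturation was followed by CD at 222 nm over a 10–90 °C gradient at 2 °C/min.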

Usually EC50 stands for the midpoint of the concentration-response curve. Low readings indicate higher potency in that assay, high ones lower potency in that assay. `CSCC[C@H](NC(=O)[C@]1(C)CCC/C=C\CCC[C@](C)(NC(=O)[C@H](CC(C)C)NC(C)=O)C(=O)N[C@@H](CC(C)C)C(=O)N[C@@H]([C@@H](C)O)C(=O)N[C@@H](Cc2ccc(O)cc2)C(=O)N1)C(=O)N[C@@H](CC(C)C)C(=O)N[C@@H](CO)C(=O)N[C@@H](CC(C)C)C(=O)N[C@@H](CCC(N)=O)C(=O)N[C@@H](CCC(N)=O)C(=O)N[C@H](C(=O)N[C@H](C(=O)N[C@@H](CCCCN)C(=O)N[C@@H](C)C(=O)N[C@@H](CC(C)C)C(=O)N[C@@H](CC(N)=O)C(=O)N[C@@H](CCC(=O)O)C(=O)N[C@@H](CO)C(=O)N[C@@H](Cc1ccc(O)cc1)C(N)=O)C(C)C)C(C)C`: a half-maximal effect in assay [1] (EC50) was put at 3.9 µM.
On the same count and under the same terms, for `C=CCCC[C@](C)(NC(=O)[C@H](CCC(=O)O)NC(=O)[C@H](CC(N)=O)NC(=O)[C@H](CC(C)C)NC(=O)[C@](C)(CCCC=C)NC(=O)[C@H](CCCCN)NC(=O)[C@@H](NC(=O)[C@@H](NC(=O)[C@H](CCC(N)=O)NC(=O)[C@H](CCC(N)=O)NC(=O)[C@H](CC(C)C)NC(=O)[C@H](CO)NC(=O)[C@H](CC(C)C)NC(=O)[C@H](CCSC)NC(=O)[C@H](CCC(=O)O)NC(=O)[C@H](Cc1ccc(O)cc1)NC(=O)[C@@H](NC(=O)[C@H](CC(C)C)NC(=O)[C@H](CC(=O)O)NC(=O)[C@H](CC(C)C)NC(C)=O)[C@@H](C)O)C(C)C)C(C)C)C(=O)N[C@@H](Cc1ccc(O)cc1)C(N)=O` the value was 3.55 µM.
In general, Tm refers to the temperature at which the thermal transition is half complete. On to `CSCC[C@H](NC(=O)[C@H](CCC(=O)O)NC(=O)[C@H](Cc1ccc(O)cc1)NC(=O)[C@@H](NC(=O)[C@H](CC(C)C)NC(=O)[C@H](CC(=O)O)NC(=O)[C@H](CC(C)C)NC(C)=O)[C@@H](C)O)C(=O)N[C@@H](CC(C)C)C(=O)N[C@@H](CO)C(=O)N[C@@H](CC(C)C)C(=O)N[C@@H](CCC(N)=O)C(=O)N[C@@H](CCC(N)=O)C(=O)N[C@H](C(=O)N[C@H](C(=O)N[C@@]1(C)CCC/C=C/CCC[C@@](C)(C(=O)N[C@@H](CO)C(=O)N[C@@H](Cc2ccc(O)cc2)C(N)=O)NC(=O)[C@H](CC(N)=O)NC(=O)[C@H](CC(C)C)NC(=O)[C@H](C)NC1=O)C(C)C)C(C)C`, for which, in assay [2], the Tm was in the range of 56.6 to 66.6 °C. In assay [1], the EC50 was 14.1 µM.
In the case of `C=CCCC[C@](C)(NC(=O)[C@H](Cc1ccc(O)cc1)NC(=O)[C@@H](NC(=O)[C@H](CC(C)C)NC(=O)[C@](C)(CCCC=C)NC(=O)[C@H](CC(C)C)NC(C)=O)[C@@H](C)O)C(=O)N[C@@H](CCSC)C(=O)N[C@@H](CC(C)C)C(=O)N[C@@H](CO)C(=O)N[C@@H](CC(C)C)C(=O)N[C@@H](CCC(N)=O)C(=O)N[C@@H](CCC(N)=O)C(=O)N[C@H](C(=O)N[C@H](C(=O)N[C@@H](CCCCN)C(=O)N[C@@H](C)C(=O)N[C@@H](CC(C)C)C(=O)N[C@@H](CC(N)=O)C(=O)N[C@@H](CCC(=O)O)C(=O)N[C@@H](CO)C(=O)N[C@@H](Cc1ccc(O)cc1)C(N)=O)C(C)C)C(C)C`, it took 10.9 µM to reach a half-maximal effect in assay [1] (EC50).
As to `CSCC[C@H](NC(=O)[C@H](CCC(=O)O)NC(=O)[C@H](Cc1ccc(O)cc1)NC(=O)[C@@H](NC(=O)[C@H](CC(C)C)NC(=O)[C@H](CC(=O)O)NC(=O)[C@H](CC(C)C)NC(C)=O)[C@@H](C)O)C(=O)N[C@@H](CC(C)C)C(=O)N[C@@H](CO)C(=O)N[C@@H](CC(C)C)C(=O)N[C@@H](CCC(N)=O)C(=O)N[C@@H](CCC(N)=O)C(=O)N[C@H](C(=O)N[C@H](C(=O)N[C@@H](CCCCN)C(=O)N[C@@H](C)C(=O)N[C@@H](CC(C)C)C(=O)N[C@@H](CC(N)=O)C(=O)N[C@@H](CCC(=O)O)C(=O)N[C@@H](CO)C(=O)N[C@@H](Cc1ccc(O)cc1)C(N)=O)C(C)C)C(C)C`, in assay [1], the EC50 is more than 50 µM.
In the case of `CSCC[C@@H]1NC(=O)[C@H](CCC(=O)O)NC(=O)[C@@](C)(NC(=O)[C@@H](NC(=O)[C@H](CC(C)C)NC(=O)[C@H](CC(=O)O)NC(=O)[C@H](CC(C)C)NC(C)=O)[C@@H](C)O)CCC/C=C\CCC[C@@](C)(C(=O)N[C@@H](CC(C)C)C(=O)N[C@@H](CCC(N)=O)C(=O)N[C@@H](CCC(N)=O)C(=O)N[C@H](C(=O)N[C@H](C(=O)N[C@@H](CCCCN)C(=O)N[C@@H](C)C(=O)N[C@@H](CC(C)C)C(=O)N[C@@H](CC(N)=O)C(=O)N[C@@H](CCC(=O)O)C(=O)N[C@@H](CO)C(=O)N[C@@H](Cc2ccc(O)cc2)C(N)=O)C(C)C)C(C)C)NC(=O)[C@H](CC(C)C)NC1=O`, the Tm in assay [2] lay within 56.6 to 66.6 °C. Also, the EC50 in assay [1] was found to be 7.14 µM.
For `C=CCCC[C@](C)(NC(=O)[C@H](CC(N)=O)NC(=O)[C@H](CC(C)C)NC(=O)[C@H](C)NC(=O)[C@](C)(CCCC=C)NC(=O)[C@@H](NC(=O)[C@@H](NC(=O)[C@H](CCC(N)=O)NC(=O)[C@H](CCC(N)=O)NC(=O)[C@H](CC(C)C)NC(=O)[C@H](CO)NC(=O)[C@H](CC(C)C)NC(=O)[C@H](CCSC)NC(=O)[C@H](CCC(=O)O)NC(=O)[C@H](Cc1ccc(O)cc1)NC(=O)[C@@H](NC(=O)[C@H](CC(C)C)NC(=O)[C@H](CC(=O)O)NC(=O)[C@H](CC(C)C)NC(C)=O)[C@@H](C)O)C(C)C)C(C)C)C(=O)N[C@@H](CO)C(=O)N[C@@H](Cc1ccc(O)cc1)C(N)=O`, in assay [1], a half-maximal response (EC50) required 10.9 µM.
In assay [1], `C=CCCC[C@](C)(NC(=O)[C@H](CC(C)C)NC(=O)[C@H](CCSC)NC(=O)[C@H](CCC(=O)O)NC(=O)[C@](C)(CCCC=C)NC(=O)[C@@H](NC(=O)[C@H](CC(C)C)NC(=O)[C@H](CC(=O)O)NC(=O)[C@H](CC(C)C)NC(C)=O)[C@@H](C)O)C(=O)N[C@@H](CC(C)C)C(=O)N[C@@H](CCC(N)=O)C(=O)N[C@@H](CCC(N)=O)C(=O)N[C@H](C(=O)N[C@H](C(=O)N[C@@H](CCCCN)C(=O)N[C@@H](C)C(=O)N[C@@H](CC(C)C)C(=O)N[C@@H](CC(N)=O)C(=O)N[C@@H](CCC(=O)O)C(=O)N[C@@H](CO)C(=O)N[C@@H](Cc1ccc(O)cc1)C(N)=O)C(C)C)C(C)C` came in with an EC50 of 8.21 µM.
In assay [1], `CSCC[C@H](NC(=O)[C@H](CCC(=O)O)NC(=O)[C@H](Cc1ccc(O)cc1)NC(=O)[C@@H](NC(=O)[C@H](CC(C)C)NC(=O)[C@H](CC(=O)O)NC(=O)[C@H](CC(C)C)NC(C)=O)[C@@H](C)O)C(=O)N[C@@H](CC(C)C)C(=O)N[C@@H](CO)C(=O)N[C@@H](CC(C)C)C(=O)N[C@@H](CCC(N)=O)C(=O)N[C@]1(C)CCC/C=C\CCC[C@](C)(C(=O)N[C@@H](CC(C)C)C(=O)N[C@@H](CC(N)=O)C(=O)N[C@@H](CCC(=O)O)C(=O)N[C@@H](CO)C(=O)N[C@@H](Cc2ccc(O)cc2)C(N)=O)NC(=O)[C@H](CCCCN)NC(=O)[C@H](C(C)C)NC(=O)[C@H](C(C)C)NC1=O` (Ac-LDLTYEMLSLQ[R5]VVK[R5]LNESY-NH2; staple (Z) 12-16) gave a concentration for a half-maximal effect (EC50) of 16.3 µM.
In turn, `CSCC[C@H](NC(=O)[C@H](CCC(=O)O)NC(=O)[C@H](Cc1ccc(O)cc1)NC(=O)[C@@H](NC(=O)[C@H](CC(C)C)NC(=O)[C@H](CC(=O)O)NC(=O)[C@H](CC(C)C)NC(C)=O)[C@@H](C)O)C(=O)N[C@@H](CC(C)C)C(=O)N[C@@H](CO)C(=O)N[C@@H](CC(C)C)C(=O)N[C@@H](CCC(N)=O)C(=O)N[C@@]1(C)CCC/C=C\CCC[C@@](C)(C(=O)N[C@@H](CC(C)C)C(=O)N[C@@H](CC(N)=O)C(=O)N[C@@H](CCC(=O)O)C(=O)N[C@@H](CO)C(=O)N[C@@H](Cc2ccccc2)C(N)=O)NC(=O)[C@H](CCCCN)NC(=O)[C@H](C(C)C)NC(=O)[C@H](C(C)C)NC1=O` (Ac-LDLTYEMLSLQ[S5]VVK[S5]LNESF-NH2; staple (Z) 12-16) registered an EC50 in assay [1] of 2.16 µM.
Take `C=CCCC[C@](C)(NC(=O)[C@H](CCCCN)NC(=O)[C@@H](NC(=O)[C@@H](NC(=O)[C@](C)(CCCC=C)NC(=O)[C@H](CCC(N)=O)NC(=O)[C@H](CC(C)C)NC(=O)[C@H](CO)NC(=O)[C@H](CC(C)C)NC(=O)[C@H](CCSC)NC(=O)[C@H](CCC(=O)O)NC(=O)[C@H](Cc1ccc(O)cc1)NC(=O)[C@@H](NC(=O)[C@H](CC(C)C)NC(=O)[C@H](CC(=O)O)NC(=O)[C@H](CC(C)C)NC(C)=O)[C@@H](C)O)C(C)C)C(C)C)C(=O)N[C@@H](CC(C)C)C(=O)N[C@@H](CC(N)=O)C(=O)N[C@@H](CCC(=O)O)C(=O)N[C@@H](CO)C(=O)N[C@@H](Cc1ccc(O)cc1)C(N)=O` (Ac-LDLTYEMLSLQ[S5]VVK[S5]LNESY-NH2): in assay [1], the EC50 came to 20.6 µM.
Same read-out and setting: as for `C=CCCC[C@](C)(NC(=O)[C@H](CCSC)NC(=O)[C@H](CCC(=O)O)NC(=O)[C@H](Cc1ccc(O)cc1)NC(=O)[C@@H](NC(=O)[C@H](CC(C)C)NC(=O)[C@H](CC(=O)O)NC(=O)[C@H](CC(C)C)NC(C)=O)[C@@H](C)O)C(=O)N[C@@H](CO)C(=O)N[C@@H](CC(C)C)C(=O)N[C@@H](CCC(N)=O)C(=O)N[C@@](C)(CCCC=C)C(=O)N[C@H](C(=O)N[C@H](C(=O)N[C@@H](CCCCN)C(=O)N[C@@H](C)C(=O)N[C@@H](CC(C)C)C(=O)N[C@@H](CC(N)=O)C(=O)N[C@@H](CCC(=O)O)C(=O)N[C@@H](CO)C(=O)N[C@@H](Cc1ccc(O)cc1)C(N)=O)C(C)C)C(C)C` (Ac-LDLTYEM[S5]SLQ[S5]VVKALNESY-NH2), the figure is 4.49 µM; as for `CCCC[C@H](NC(=O)[C@H](CCC(=O)O)NC(=O)[C@H](Cc1ccc(O)cc1)NC(=O)[C@@H](NC(=O)[C@H](CC(C)C)NC(=O)[C@H](CC(=O)O)NC(=O)[C@H](CC(C)C)NC(C)=O)[C@@H](C)O)C(=O)N[C@@H](CC(C)C)C(=O)N[C@@H](CO)C(=O)N[C@@H](CC(C)C)C(=O)N[C@@H](CCC(N)=O)C(=O)N[C@@]1(C)CCC/C=C\CCC[C@@](C)(C(=O)N[C@@H](CC(C)C)C(=O)N[C@@H](CC(N)=O)C(=O)N[C@@H](CCC(=O)O)C(=O)N[C@@H](CO)C(=O)N[C@@H](Cc2ccccc2)C(N)=O)NC(=O)[C@H](CCCCN)NC(=O)[C@H](C(C)C)NC(=O)[C@H](C(C)C)NC1=O` (Ac-LDLTYE[Nle]LSLQ[S5]VVK[S5]LNESF-NH2; staple (Z) 12-16), 3.89 µM.
